The source made the active and inactive calls. No cut-off for these calls is given here.
What was measured:
[1] = Drug uptake in neural retina of C57BL/6 mouse assessed per mg of protein at 80 mg/kg, po administered everyday for 14 days by HPLC-MS analysis; format: ADME, organism-based; details: in vivo, 336 h
In short: (§1)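 C57BL/6 mice fed chow containing 0.05% compound (~80 mg/kg/day average) for 14 days. Perfused with PBS; brain, lens and neural retina homogenized in ice-cold 10 mM acetate pH 4 with internal standard. Extracted with TCA precipitation and chloroform. Analyzed by reverse-phase C18 HPLC.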

[2] = Drug uptake in lens of C57BL/6 mouse assessed per mg of protein at 80 mg/kg, po administered everyday for 14 days by HPLC-MS analysis; format: ADME, organism-based, Lens of camera-type eye; details: in vivo, 336 h; in short: as §1
Brain = experiment: Drug uptake in brain of C57BL/6 mouse assessed per mg of protein at 80 mg/kg, po administered everyday for 14 days by HPLC-MS analysis; format: ADME, organism-based; details: in vivo, 336 h; in short: as §1
[3] = Metal chelating activity assessed as stoichiometric ratio of compound to Cu2+ ion at 0.1 to 0.5 mM of compound and metal ion mixture after 45 mins by spectrophotometric analysis; format: physicochemical; details: 0.75 h, 500 µM
In short: (§2)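 Job continuous-variation method at 23 °C. Compound dissolved in acetonitrile, then diluted to 0.1 mM stock in 1 mM acetate pH 6.5. Compound + ion at constant total 0.1–0.5 mM with varied mole fraction. After 45 min equilibration, UV absorbance scanned 210–310 nm. Stoichiometry taken from the intersection of lines. Mean ± SD, n = 3.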

ARPE-19 [4] = experiment: Antioxidant activity in human ARPE19 cells assessed as reduction of xanthine oxidase-mediated superoxide generation preincubated for 1 hr followed by xanthine oxidase challenge for 1 hr by MitoSOX staining-based fluorescence analysis; format: functional, cell-based
In short: (§3)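 Cells washed with PBS, then preincubated 1 h at 37 °C in serum-free medium with 1, 10, 100 or 1000 μM compound, or SOD 25 μg/mL as reference. Xanthine oxidase added (25 mU/mL; ~100 μM superoxide) for 1 h more. After a PBS wash, cells stained with MitoSOX Red (5 μM) for 2 h. Fluorescence read at Ex/Em 510/580 nm.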

SH-SY5Y [5] = experiment: Cytotoxicity against human SH-SY5Y cells assessed as reduction in cell viability at 1 mM after 2 hrs by MTS assay; format: cell-based; details: 1000 µM
In short: (§4)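 ARPE-19 grown in DMEM + 4% FBS and SH-SY5Y in EMEM/F12 + 10% FBS, at 37 °C, 5% CO2. Plated at 1 × 10^4 cells/well. Exposed 2 h to 1 mM compound (0.16% DMSO) without oxidant. Viability by MTS. Mean ± SEM, n = 4, ANOVA versus blank control.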

SH-SY5Y [6] = experiment: Antioxidant activity in human SH-SY5Y cells assessed as reduction of xanthine oxidase-mediated superoxide generation preincubated for 1 hr followed by xanthine oxidase challenge for 1 hr by MitoSOX staining-based fluorescence analysis; format: functional, cell-based; in short: as §3
[7] = Metal chelating activity assessed as stoichiometric ratio of compound to Mg2+ ion at 0.1 to 0.5 mM of compound and metal ion mixture after 45 mins by spectrophotometric analysis; format: physicochemical; details: 0.75 h, 500 µM; in short: as §2
[8] = Metal chelating activity assessed as stoichiometric ratio of compound to Fe3+ ion at 0.1 to 0.5 mM of compound and metal ion mixture after 45 mins by spectrophotometric analysis; format: physicochemical; details: 0.75 h, 500 µM; in short: as §2
[9] = Metal chelating activity assessed as stoichiometric ratio of compound to Mn2+ ion at 0.1 to 0.5 mM of compound and metal ion mixture after 45 mins by spectrophotometric analysis; format: physicochemical; details: 0.75 h, 500 µM; in short: as §2
ARPE-19 [10] = experiment: Neuroprotective activity against Fenton reagent-induced ROS generation in human ARPE19 cells assessed as increase in GSH level at 1 mM after 2 hrs by DTNB method; format: functional, cell-based
In short: (§5)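 Cells grown in 60 or 150 mm dishes and exposed 2 h to Fenton reagent (1 mM H2O2 + 1 mM Fe2+) with or without 1 mM compound in 0.16% DMSO. Intracellular glutathione then measured. Mean ± SEM, n = 6. ANOVA.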

SH-SY5Y [11] = experiment: Neuroprotective activity against Fenton reagent-induced ROS generation-stimulated cytotoxicity in human SH-SY5Y cells assessed as cell viability at 1 mM after 2 hrs by MTS assay; format: functional, cell-based
In short: (§6)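 Cells in 96-well format exposed 2 h to Fenton reagent (1 mM H2O2 + 1 mM Fe2+) with or without 1 mM compound in 0.16% DMSO. Viability by MTS assay, normalized to untreated cells without Fenton reagent (100%). Mean ± SEM, n = 4. ANOVA.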

ARPE-19 [12] = experiment: Neuroprotective activity against Fenton reagent-induced hydroxy radical-stimulated cytotoxicity in human ARPE19 cells assessed as cell survival at 1 to 1000 uM preincubated for 1 hr followed by Fenton reagent challenge for 2 hrs by fluorescence-based LIVE/DEAD viability/cytotoxicity assay; format: functional
In short: (§7)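 After a PBS wash, cells preincubated 1 h at 37 °C in serum-free medium with 1–1000 μM compound. Fenton reagent (Fe2+/H2O2, 100 μM final) then added for 2 h. Stained 15 min at 37 °C with calcein AM 8 μM and EthD-1 16 μM. Fluorescence read at 494/517 and 528/617 nm. % live cells calculated from blank-corrected single-dye controls; dead-cell control 70% ethanol. Mean ± SEM, n = 6.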

ARPE-19 [13] = experiment: Neuroprotective activity against Fenton reagent-induced ROS generation-stimulated cytotoxicity in human ARPE19 cells assessed as cell viability at 1 mM after 2 hrs by MTS assay; format: functional, cell-based; in short: as §6
[14] = Metal chelating activity assessed as stoichiometric ratio of compound to Ca2+ ion at 0.1 to 0.5 mM of compound and metal ion mixture after 45 mins by spectrophotometric analysis; format: physicochemical; details: 0.75 h, 500 µM; in short: as §2
[15] = Metal chelating activity assessed as stoichiometric ratio of compound to Cu+ ion at 0.1 to 0.5 mM of compound and metal ion mixture after 45 mins by spectrophotometric analysis; format: physicochemical; details: 0.75 h, 500 µM; in short: as §2
[16] = Metal chelating activity assessed as stoichiometric ratio of compound to Zn2+ ion at 0.1 to 0.5 mM of compound and metal ion mixture after 45 mins by spectrophotometric analysis; format: physicochemical; details: 0.75 h, 500 µM; in short: as §2
SH-SY5Y [17] = experiment: Neuroprotective activity against Fenton reagent-induced hydroxy radical-stimulated cytotoxicity in human SH-SY5Y cells assessed as cell survival at 1 to 1000 uM preincubated for 1 hr followed by Fenton reagent challenge for 2 hrs by fluorescence-based LIVE/DEAD viability/cytotoxicity assay; format: functional; in short: as §7
[18] = Metal chelating activity assessed as stoichiometric ratio of compound to Fe2+ ion at 0.1 to 0.5 mM of compound and metal ion mixture after 45 mins by spectrophotometric analysis; format: physicochemical; details: 0.75 h, 500 µM; in short: as §2
SH-SY5Y [19] = experiment: Neuroprotective activity against Fenton reagent-induced ROS generation in human SH-SY5Y cells assessed as increase in GSH level at 1 mM after 2 hrs by DTNB method; format: functional, cell-based; in short: as §5
[20] = Cytotoxicity against human ARPE19 cells assessed as reduction in cell viability at 1 mM after 2 hrs by MTS assay; format: cell-based; details: arpe-19, 2 h, 1000 µM; in short: as §4

Drug uptake [1] | Drug uptake [2] | Drug uptake (Brain) | Structure (SMILES) | Activity (ARPE-19 [4]) | Activity (SH-SY5Y [6]) | Activity (ARPE-19 [10]) | Activity (SH-SY5Y [11]) | Activity (ARPE-19 [12]) | Activity (ARPE-19 [13]) | Activity (SH-SY5Y [17]) | Activity (SH-SY5Y [19]) | further results
Active | Active | 4 ng/mg | COc1nc(N2C(=O)CN(S(=O)(=O)N(C)C)CC2=O)nc(OC)c1O |  |  |  |  |  |  |  |  | 
Active | Active |  | COc1nc(N2C(=O)CCC2=O)nc(OC)c1O | Dose-dependent effect | Dose-dependent effect | Active | Active | Dose-dependent effect | Active | Dose-dependent effect | Active | Ratio [3]: 2.13; Activity (SH-SY5Y [5]): Non-toxic; Ratio [7]: 0; Ratio [8]: 2.12; Ratio [9]: 2.22; Ratio [14]: 0; Ratio [15]: 2.03; Ratio [16]: 2.01; Ratio [18]: 2.03; Activity [20]: Non-toxic
Active | Active | 3 ng/mg | CN(C)S(=O)(=O)N1CC(=O)N(c2ncc(O)cn2)C(=O)C1 | Dose-dependent effect | Dose-dependent effect | Active | Active | Dose-dependent effect | Active | Dose-dependent effect | Active | 
